High-throughput results: PubChem, several laboratories
Compounds with a hit are over-represented: about 2.5% of the library has one in this group of screens.
GASC-1 inh: inhibitors of GASC-1 histone demethylase, primary screen, biochemical, fluorescence, DELFIA europium. AID 2099, 2009. Lysine-specific demethylase 4C (Homo sapiens), Q9H3R0. 0.069% of 330,000 active. GST-JMJD2C(1-420) H3K9me3 demethylation. inhibition, % at 2.35 µM;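 active means more than half of a compound's replicate wells show inhibition beyond 50%, single wells judged on their own value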;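 further: signal counts dimethyl H3K9 product captured on neutravidin plate; 0% = median of DMSO wells and 100% = 0.3 times that DMSO median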
NR2E3 ag-1: NR2E3 agonists in two-hybrid cells, primary screen, cell-based, luminescence, CHO-S, Gal4-NCOR/VP16-NR2E3; Photoreceptor-specific nuclear receptor (Homo sapiens), Q9Y5X4; luciferase; inhibition of corepressor binding, % at 3.98 µM; 0.35% of 360,000 active; AID 602229, 2012;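 active means inhibition above the mean of all tested compounds plus 3 SD, cut at about 70% in these data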;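 further: 0% = DMSO with NR2E3 transfected cells and 100% = cells lacking NR2E3 construct; higher means lower luciferase signal from less NR2E3 corepressor binding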
proKLK7 act: proKLK7 zymogen activators, primary screen, biochemical, fluorescence intensity | purified proKLK7, EDANS-DABCYL substrate fluorescence; 100% is mature enzyme control, 0% vehicle | 0.9% of 370,000 active | Kallikrein-7 (Homo sapiens), P49862 | activation, % at 7 µM | AID 652039, 2013;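 active means activation above the mean of all tested compounds plus 3 SD, computed per campaign excluding outliers beyond control limits, cut at about 13% in these data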
ADAM17 inh: ADAM17 inhibitors, primary screen, biochemical, QFRET; Disintegrin and metalloproteinase domain-containing protein 17 (Homo sapiens), P78536; recombinant ADAM17, EDANS/DABCYL FRET peptide cleavage; inhibition, % at 6.95 µM; 0.83% of 370,000 active;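 active means inhibition above the mean of compounds lying between control limits plus 3 SD, set per campaign, cut at about 8.5% in these data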;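 further: 0% = DMSO-only wells as the low control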
Target sequence (P78536 215-824 limits assumed): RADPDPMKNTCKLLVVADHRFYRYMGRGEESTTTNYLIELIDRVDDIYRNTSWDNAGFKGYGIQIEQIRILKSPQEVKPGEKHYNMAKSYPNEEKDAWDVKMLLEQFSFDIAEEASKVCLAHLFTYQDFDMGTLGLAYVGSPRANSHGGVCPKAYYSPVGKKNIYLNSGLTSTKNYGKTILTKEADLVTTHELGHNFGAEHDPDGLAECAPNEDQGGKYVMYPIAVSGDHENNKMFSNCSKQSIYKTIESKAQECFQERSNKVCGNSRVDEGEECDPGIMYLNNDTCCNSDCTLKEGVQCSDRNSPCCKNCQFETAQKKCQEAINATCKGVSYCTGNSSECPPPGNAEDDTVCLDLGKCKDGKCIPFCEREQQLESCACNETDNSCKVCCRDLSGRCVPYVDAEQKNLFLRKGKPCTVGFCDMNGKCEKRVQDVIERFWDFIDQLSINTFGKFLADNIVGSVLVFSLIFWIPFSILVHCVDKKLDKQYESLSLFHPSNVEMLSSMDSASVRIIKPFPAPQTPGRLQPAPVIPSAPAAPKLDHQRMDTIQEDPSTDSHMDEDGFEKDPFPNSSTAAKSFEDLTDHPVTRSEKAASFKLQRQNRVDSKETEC
NR2E3 ag-2: inhibitors of NR2E3-RetCOR corepressor binding, primary screen, NR2E3 agonist project, biochemical, TR-FRET, GST-NR2E3, biotin-RetCOR. Photoreceptor-specific nuclear receptor (Homo sapiens), Q9Y5X4. 1536-well. inhibition of corepressor binding, % at 4.78 µM. 0.12% of 320,000 active;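 active means percent inhibition above the cutoff of mean plus 3 SD of all tested compounds, set per screening campaign, cut at about 20% in these data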;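 further: 0% = DMSO wells and 100% = biotin wells as full block of FRET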
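System: GST-NR2E3 and biotin-RetCOR proteins; probe or stimulus: 7 nM biotin-RetCOR; doses: compound at 4.8 µM, single dose; schedule: Compound–protein incubation for 5 h at 4 °C; detection: time-resolved FRET; read-out: percent inhibition; controls: biotin wells as high control, 0.6% DMSO wells as low control; format: 1536-well plates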
ADAM10 inh: human ADAM10 inhibitors, primary screen, biochemical, QFRET, HTS | recombinant ADAM10, EDANS/DABCYL FRET peptide cleavage, 3 h | Disintegrin and metalloproteinase domain-containing protein 10 (Homo sapiens), O14672 | inhibition, % at 7 µM | 0.62% of 370,000 active;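 active means inhibition above a per-campaign cutoff equal to the mean of compounds falling between control-based bounds plus 3 SD, cut at about 20% in these data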;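 further: 0% = DMSO wells while the 100% control is not disclosed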
KLK7 act conf: proKLK7 zymogen activators, confirmation, biochemical, fluorescence intensity, triplicate | 68% of 3,200 active | AID 686949, 2013 | activation, % at 7 µM | purified proKLK7, EDANS-DABCYL substrate fluorescence; scaled: vehicle 0, mature enzyme 100 | shares compounds with proKLK7 act;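 active means activation, as change over the incubation, above the mean of all tested compounds plus 3 SD, cut at about 13% in these data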
EDANS-DABCYL int: EDANS-DABCYL substrate optical interference, artefact control for kallikrein-7 zymogen activator project, biochemical, fluorescence intensity, high throughput; shares compounds with proKLK7 act; no enzyme, 4 h; solvent 0%, active enzyme control 100%; activation, % at 7 µM; 80% of 3,200 active;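 active means activation above the all-compound mean plus 3 SD, ignoring values outside control-based bounds, cut at about 4.8% in these data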;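 further: value is the 4 h activation minus the activation read at time zero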
K7 EDANS ctr: counter-screen for kallikrein-7 activators: EDANS-DABCYL interference, dose response | shares compounds with proKLK7 act | AID 720493 | EC50, µM | 20% of 250 active | EDANS-DABCYL peptide fluorescence interference, no enzyme;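 active means compounds that raise the fluorescence signal in this interference counterscreen, with EC50 at or below 10 µM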;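 further: intact quenched peptide substrate alone read at 355 nm excitation and 520 nm emission; signal is fluorescence gain from T0 to T4 after four hours at room temperature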
Starred values were filed as active, the others as inactive; i = inactive; nt = no result given.

SMILES	GASC-1 inh	NR2E3 ag-1	proKLK7 act	ADAM17 inh	NR2E3 ag-2	ADAM10 inh	KLK7 act conf	EDANS-DABCYL int	others
CCOC(=O)c1c(C)n(C)c2ccc(OC)c([N+](=O)[O-])c12	-1	-17	0	0	0	-5	nt	nt
Cc1cc(C)c(C#N)c(SCC(=O)Nc2nonc2N)n1	7	-41	40*	-56	-2	-152	74*	72*
COc1ccccc1N(CC(=O)NCCN1CCOCC1)S(=O)(=O)c1ccccc1	-24	-26	0	0	-5	1	nt	nt
Cc1cccc2c1-c1sc(C(=O)NCCCN3CCCC(C)C3)cc1CO2 (stereo not drawn)	-3	20	48*	i	2	i	62*	70*
O=C1CC(c2ccc(O)c(O)c2)Oc2c1ccc(O)c2O (stereo not drawn)	nt	-25	16*	1	10	6	8	7.7*
COCc1cc(C)nc(SCC(=O)Nc2nc(C)cs2)c1C#N	15	-132	76*	-16	3	-24	140*	136*
CCc1cc(=O)oc2cc(C)cc(OCC(=O)N3CCC(C(=O)O)CC3)c12	-3	-20	16*	-169	-1	i	19*	19*
COc1ccccc1C(=O)N/C(=C\c1cn(C)c2ccccc12)C(=O)NCCCn1ccnc1	4	-5	-1	-4	2	-4	nt	nt
c1ccc(OCCSc2nc3ccccc3[nH]2)cc1	7	-72	0	4	3	5	nt	nt
CCc1cc(=O)oc2c3c(cc(OCC(=O)N[C@H](C(=O)O)[C@H](C)CC)c12)OC(C)(C)CC3	-4	-10	48*	i	5	i	49*	49*
CC(C)(C)C(=O)NC(=S)NNC(=O)c1ccncc1	2	-38	0	0	1	-4	nt	nt
C=CCNC(=O)[C@H]1N2C(=O)c3ccccc3C2SC1(C)C (stereo partly drawn)	0	-24	0	-8	3	-5	nt	nt
CN(CC(=O)Nc1cccc(F)c1)C(=O)c1ccc(N2CCCCCC2)c([N+](=O)[O-])c1	5	-2	0	-2	-2	-3	nt	nt
O=c1cc(CN2CCN(S(=O)(=O)c3ccc4c(c3)OCCO4)CC2)c2ccc(O)cc2o1	4	10	43*	i	-2	i	62*	67*
Cc1ccc(S(=O)(=O)N2CCOC2CNC(=O)C(=O)NCCN(C)C)cc1 (stereo not drawn)	5	-6	0	-4	-1	-7	nt	nt
C[C@]12c3[nH]c4cc(-c5ccco5)ccc4c3CCN1C(=O)[C@@H](CC(=O)NCCN1CCOCC1)C[C@@H]2C(=O)N1CCCCC1	nt	-21	134*	-95	nt	-371	63*	61*
CC(=O)N(c1nnc(-c2ccc(C)cc2)s1)C1CCCC1	3	-127	0	2	-1	1	nt	nt
CCOC(=O)CCNC(=O)Nc1cc2nc(C)n(Cc3cccc(Cl)c3)c2nc1C	3	-16	0	-11	1	-15	nt	nt
COc1cccc(NC(=O)CC2SC(=Nc3ccccc3)NC2=O)c1 (stereo not drawn)	4	-11	0	-1	0	-3	nt	nt
